Results gathered from unrelated publications.
Compare with care: the assays were run in different laboratories.
ACHE: Acetylcholinesterase (ACHE, Homo sapiens, UniProt P22303)

SMILES | target | observed | mode | technique | concentration | endpoint | result
C1CO1.C=O.CC(C)(C)CC(C)(C)c1ccc(O)cc1 | Mitogen-activated protein kinase 3 (MAPK3, Homo sapiens, UniProt P27361) | enzyme activity | inhibitor | ADP detection | 10 µM | inhibition | 45.2%
CCc1ccc(N2C(=O)/C(=C3/C(=O)N(C)c4ccc(Cl)cc43)NC2=S)cc1 | ACHE | enzyme activity | inhibitor | Ellman | 5 µM | inhibition | 84%
COc1cc(/C=C/C(=O)O)ccc1OCc1cn(CC(=O)Nc2ccccc2[N+](=O)[O-])nn1 | ACHE | enzyme activity | inhibitor | Ellman | 40 µM | inhibition | 22.1%
CCCCC(=O)Nc1ccc(-c2ccc3ncn(CCC)c(=O)c3c2)cn1 | Serine/threonine-protein kinase PknB (pknB, Mycobacterium tuberculosis, UniProt P9WI81) | binding | – | competition with immobilised ligand | 0.5 µM | remaining binding | 100%
CC(C)CC(=O)OC[C@H]1O[C@@](C#N)(c2ccc3c(N)ncnn23)[C@H](O)[C@@H]1O | ACHE | enzyme activity | inhibitor | – | 20 µM | inhibition | 3%
COc1cc(/C=C/C(=O)O)ccc1OCc1cn(CC(=O)Nc2ccccc2C)nn1 | ACHE | enzyme activity | inhibitor | Ellman | 40 µM | inhibition | 30.9%
[2H]c1c([2H])c([C@]2([2H])CCCN2C(=O)C(C)(C)Oc2ccc3cn[nH]c3c2)c([2H])c([2H])c1C([2H])([2H])[2H] | Ephrin type-A receptor 2 (EPHA2, Homo sapiens, UniProt P29317) | binding | – | competition with immobilised ligand | 1 µM | remaining binding | 99%
CN1C(=O)/C(=N\Nc2ncc(-c3cc4ccccc4oc3=O)s2)c2cc(Cl)ccc21 | ACHE | enzyme activity | inhibitor | Ellman | 1 µM | inhibition | 90%
COc1cc(/C=C/C(=O)O)ccc1OCc1cn(CC(=O)Nc2ccc(C)cc2)nn1 | ACHE | enzyme activity | inhibitor | Ellman | 40 µM | inhibition | 46%
